Source: ChEMBL document CHEMBL1125001, “Selective inhibition of urokinase by substituted phenylguanidines: quantitative structure-activity relationship analyses” (J Med Chem, 1990)

Key:
[1] = target: Plasma kallikrein (Homo sapiens) (UniProt P03952); test: Inhibition against human plasma Kallikrein at 2 mM; type: cell-free
Outline: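 Human plasma kallikrein in 50 mM Tris/HCl, 100 mM NaCl, pH 8.44, with H-D-Pro-Phe-Arg-p-nitroanilide (S-2302) as chromogenic substrate. Percent inhibition was taken at 2.0 mM inhibitor against 0.1 mM S-2302 (Km = 0.604 mM).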

[2] = target: Prothrombin (Homo sapiens) (UniProt P00734); test: Inhibition against human plasma thrombin at 1.0 mM; type: cell-free
Outline: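 Highly purified human plasma thrombin in 0.2 M Tris/AcOH, pH 8.00, with H-D-Ile-Pro-Arg-p-nitroanilide (S-2288) as chromogenic substrate. Inhibition was measured at 1.0 mM inhibitor against 7.0 µM S-2288 (Km = 7.10 µM).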

[3] = target: T1, Tissue-type plasminogen activator (Homo sapiens, UniProt P00750); test: Inhibition against Tissue plasminogen activator at 1 mM
Outline: (§1)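 Tissue-type plasminogen activator assayed by chromogenic amidolysis of H-D-Ile-Pro-Arg-p-nitroanilide (S-2288) in 0.2 M Tris/AcOH, pH 8.00. Percent inhibition was measured at 1.0 mM inhibitor against 0.3 mM S-2288 (Km = 0.673 mM). Separate Ki work used 0.1–0.9 mM S-2288.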
Target sequence in this assay (P00750 36-562 limits assumed): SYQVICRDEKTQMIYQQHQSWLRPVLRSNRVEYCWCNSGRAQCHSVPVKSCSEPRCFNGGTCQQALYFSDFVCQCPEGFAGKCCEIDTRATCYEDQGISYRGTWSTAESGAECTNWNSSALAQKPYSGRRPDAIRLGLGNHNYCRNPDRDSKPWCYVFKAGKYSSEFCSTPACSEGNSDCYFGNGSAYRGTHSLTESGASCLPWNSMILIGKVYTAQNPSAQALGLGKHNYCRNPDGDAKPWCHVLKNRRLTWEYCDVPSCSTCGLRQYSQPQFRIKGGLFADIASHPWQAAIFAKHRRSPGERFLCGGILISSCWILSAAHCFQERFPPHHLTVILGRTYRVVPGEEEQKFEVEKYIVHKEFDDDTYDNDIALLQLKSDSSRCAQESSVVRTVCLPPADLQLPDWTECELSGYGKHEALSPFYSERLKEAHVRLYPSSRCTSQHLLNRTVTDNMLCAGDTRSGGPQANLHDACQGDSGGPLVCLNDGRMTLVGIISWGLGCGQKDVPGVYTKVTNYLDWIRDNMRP

[4] = target: T2, Serine protease 1 (Bos taurus, UniProt P00760); test: log1/Ki value was calculated against Trypsin; conditions: read-out: Log 1/Ki (converted)
T2 sequence (P00760 whole entry): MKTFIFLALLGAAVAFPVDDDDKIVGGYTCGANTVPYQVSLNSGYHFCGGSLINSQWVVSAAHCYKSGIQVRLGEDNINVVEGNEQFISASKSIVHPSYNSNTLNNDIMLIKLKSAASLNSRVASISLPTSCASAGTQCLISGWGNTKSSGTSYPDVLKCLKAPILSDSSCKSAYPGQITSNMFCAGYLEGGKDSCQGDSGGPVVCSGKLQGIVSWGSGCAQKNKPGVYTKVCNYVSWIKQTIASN

[5] = target: T3, Urokinase-type plasminogen activator (Homo sapiens, UniProt P00749); test: log1/Ki value was calculated against Urokinase-type plasminogen activator; conditions: read-out: Log 1/Ki (converted)
[6] = target: T2, Serine protease 1; test: Inhibition against Trypsin
[7] = target: T3, Urokinase-type plasminogen activator; test: Inhibition against Urokinase-type plasminogen activator
[8] = target: T1, Tissue-type plasminogen activator; test: The compound was tested for its inhibition against Tissue plasminogen activator at 1 mM when assayed against 0.3 mM S-2288 (Km = 0.673 mM); outline: as §1
Target sequence in this assay (P00750 whole entry): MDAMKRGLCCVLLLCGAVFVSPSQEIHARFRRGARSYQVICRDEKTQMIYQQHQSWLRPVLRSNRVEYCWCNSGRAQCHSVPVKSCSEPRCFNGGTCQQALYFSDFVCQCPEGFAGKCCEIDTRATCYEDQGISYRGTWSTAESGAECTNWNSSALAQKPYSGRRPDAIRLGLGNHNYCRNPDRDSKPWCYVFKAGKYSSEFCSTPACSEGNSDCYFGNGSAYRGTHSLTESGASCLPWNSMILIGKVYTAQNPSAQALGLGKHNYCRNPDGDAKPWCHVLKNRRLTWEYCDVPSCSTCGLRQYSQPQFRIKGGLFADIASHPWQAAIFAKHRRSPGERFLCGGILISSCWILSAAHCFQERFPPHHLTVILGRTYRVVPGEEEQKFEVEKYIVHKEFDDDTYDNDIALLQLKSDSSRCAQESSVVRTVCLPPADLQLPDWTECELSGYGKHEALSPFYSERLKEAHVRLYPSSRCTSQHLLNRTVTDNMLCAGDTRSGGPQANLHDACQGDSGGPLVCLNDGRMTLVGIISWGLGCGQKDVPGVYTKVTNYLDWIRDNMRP

[9] = target: Plasminogen (Homo sapiens, UniProt P00747); test: Inhibition against human plasmin was determined at 0.5 mM
Outline: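 Human plasmin chromogenic amidolysis assay with substrate S-2251. Inhibition was measured at 0.5 mM inhibitor against 0.3 mM S-2251 (Km = 0.664 mM).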

Chain of Plasma kallikrein (Homo sapiens) (P03952 20-390 limits assumed): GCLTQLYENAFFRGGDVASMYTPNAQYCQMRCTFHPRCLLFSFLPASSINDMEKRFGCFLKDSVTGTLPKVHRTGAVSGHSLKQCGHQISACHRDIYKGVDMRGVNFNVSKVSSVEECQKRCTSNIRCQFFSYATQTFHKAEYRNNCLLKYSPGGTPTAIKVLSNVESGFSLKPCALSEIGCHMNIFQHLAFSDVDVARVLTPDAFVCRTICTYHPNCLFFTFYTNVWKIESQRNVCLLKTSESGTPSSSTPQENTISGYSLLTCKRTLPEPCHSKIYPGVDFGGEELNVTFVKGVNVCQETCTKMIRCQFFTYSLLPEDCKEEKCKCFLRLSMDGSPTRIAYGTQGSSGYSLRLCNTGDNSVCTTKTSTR
Chain of Plasma kallikrein (Homo sapiens) (P03952 391-638 limits assumed): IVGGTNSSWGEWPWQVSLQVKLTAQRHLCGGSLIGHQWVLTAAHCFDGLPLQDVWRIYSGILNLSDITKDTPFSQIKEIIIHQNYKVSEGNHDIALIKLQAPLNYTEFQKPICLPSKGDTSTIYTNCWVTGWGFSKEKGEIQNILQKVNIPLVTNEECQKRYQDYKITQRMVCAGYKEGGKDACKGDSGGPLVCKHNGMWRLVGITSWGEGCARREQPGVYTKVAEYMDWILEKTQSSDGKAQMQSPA
Chain of Plasminogen (P00747 97-580 limits assumed): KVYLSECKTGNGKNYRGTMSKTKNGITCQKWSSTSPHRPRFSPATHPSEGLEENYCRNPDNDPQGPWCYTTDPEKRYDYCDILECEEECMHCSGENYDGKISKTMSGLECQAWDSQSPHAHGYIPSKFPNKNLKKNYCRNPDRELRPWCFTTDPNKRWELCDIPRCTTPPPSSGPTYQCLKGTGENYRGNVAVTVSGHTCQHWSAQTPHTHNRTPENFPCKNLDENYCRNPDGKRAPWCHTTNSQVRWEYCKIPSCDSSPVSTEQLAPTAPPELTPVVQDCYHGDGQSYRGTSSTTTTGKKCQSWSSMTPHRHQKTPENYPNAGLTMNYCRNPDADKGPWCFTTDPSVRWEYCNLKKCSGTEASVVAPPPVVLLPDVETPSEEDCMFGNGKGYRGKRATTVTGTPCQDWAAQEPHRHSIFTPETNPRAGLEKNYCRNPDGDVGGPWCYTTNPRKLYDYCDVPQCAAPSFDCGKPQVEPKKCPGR
Chain of Plasminogen (P00747 581-810 limits assumed): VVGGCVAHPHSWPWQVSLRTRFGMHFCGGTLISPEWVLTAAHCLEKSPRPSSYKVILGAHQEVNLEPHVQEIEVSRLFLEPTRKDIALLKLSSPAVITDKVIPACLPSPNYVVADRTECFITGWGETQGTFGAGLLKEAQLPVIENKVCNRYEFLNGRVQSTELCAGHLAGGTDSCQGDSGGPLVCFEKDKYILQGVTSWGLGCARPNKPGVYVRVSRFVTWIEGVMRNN

Row | Structure (SMILES) | inhibition [1] | inhibition [2] | inhibition [3] | Ki [4] | Ki [5] | Ki [6] | Ki [7] | Ki [8] | Ki [9]
1 | N=C(N)Nc1ccccc1Cl | < 30% | < 10% | < 45% |  |  |  |  |  | 
2 | COc1ccc(NC(=N)N)cc1 | < 30% | < 10% | < 45% | 5890 µM | 676 µM | 5890 µM | 676 µM |  | 
3 | COc1ccccc1NC(=N)N | < 30% | < 10% | < 45% | 881 µM | 136 µM | 881 µM | 136 µM |  | 
4 | Cc1ccc(NC(=N)N)cc1 | < 30% | < 10% | < 45% | 318 µM | 15.6 µM | 318 µM | 15.6 µM |  | 
5 | N=C(N)Nc1ccc(Cl)cc1 | < 30% | < 10% | < 45% | 120 µM | 6.07 µM | 120 µM | 6.07 µM |  | 
6 | N=C(N)Nc1ccccc1N | < 30% | < 10% | < 45% | 1180 µM | 388 µM | 1180 µM | 388 µM |  | 
7 | N=C(N)Nc1ccc(C(F)(F)F)cc1 | < 30% | < 10% | < 45% | 63.1 µM | 6.49 µM | 63.1 µM | 6.49 µM |  | 
8 | CCc1ccc(NC(=N)N)cc1 | < 30% | < 10% | < 45% | 5770 µM | 90.8 µM | 5770 µM | 90.7 µM |  | 
9 | COC(=O)c1ccc(NC(=N)N)cc1 | < 30% | < 10% | < 45% | 652 µM | 1450 µM | 652 µM | 1450 µM |  | 
10 | NC(N)=Nc1cccc(Cl)c1 |  |  |  | 1100 µM | 61.7 µM | 1100 µM | 61.8 µM |  | 
11 | NC(N)=Nc1cccc(C(F)(F)F)c1 |  |  |  | 10700 µM | 419 µM | 10700 µM | 419 µM |  | 
12 | N=C(N)Nc1ccc(/C=C/C(=O)O)cc1 |  |  | < 45% | 4920 µM | 1320 µM | 4920 µM | 1330 µM |  | 
13 | N=C(N)Nc1cccc(C(F)(F)F)c1 | < 30% | < 10% | < 45% |  |  |  |  |  | 
14 | N=C(N)Nc1ccc(F)cc1 | < 30% | < 10% | < 45% | 807 µM | 72.4 µM | 808 µM | 72.4 µM |  | 
15 | N=C(N)Nc1ccc([N+](=O)[O-])cc1 | < 30% | < 10% |  | 352 µM | 20.6 µM | 352 µM | 20.6 µM |  | 
16 | N=C(N)Nc1cccc(Cl)c1 | < 30% | < 10% | < 45% |  |  |  |  |  | 

The remaining lines, values ahead:

Row | inhibition [1] | inhibition [2] | inhibition [3] | Ki [4] | Ki [5] | Ki [6] | Ki [7] | Ki [8] | Ki [9] | Structure (SMILES)
17 | < 30% | < 10% | < 45% | 3550 µM | 259 µM | 3550 µM | 259 µM |  |  | Cc1ccccc1NC(=N)N
18 |  |  |  | 897 µM | 103 µM | 898 µM | 103 µM |  |  | NC(N)=Nc1ccccc1Cl
19 | < 30% | < 10% |  | 163 µM | 20.6 µM | 163 µM | 20.6 µM | 733 µM | 2610 µM | N=C(N)Nc1ccccc1 [PHENYLGUANIDINE]
20 | < 30% | < 10% | < 45% | 10000 µM | 745 µM | 10000 µM | 745 µM |  |  | N=C(N)Nc1ccc(C(=O)O)cc1 [4-GUANIDINO-BENZOIC ACID]
21 | < 30% | < 10% | < 45% |  |  |  |  |  |  | N=C(N)Nc1ccccc1[N+](=O)[O-]
22 |  |  |  | 133 µM | 54.3 µM | 133 µM | 54.3 µM |  |  | NC(N)=Nc1ccccc1[N+](=O)[O-]
23 | < 30% | < 10% | < 45% | 2780 µM | 30.7 µM | 2780 µM | 30.7 µM |  |  | N=C(N)Nc1ccc(Br)cc1
